Test results as given in ChEMBL document CHEMBL1123396, “Glycine antagonists. Synthesis, structure, and biological effects of some bicyclic 5-isoxazolol zwitterions” (J Med Chem, 1986).

Assays:
[1] = target: GABA-A receptor; anion channel; test: In vitro inhibition of [3H]GABA binding to Gamma-aminobutyric acid receptor from rat brain synaptic membranes.; type: cell membranes, Membrane
Outline: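 Rat brain synaptic membranes (0.8–1.2 mg protein) incubated in triplicate in 50 mM Tris-citrate pH 7.1 with 5 nM [3H]GABA and various test concentrations, 15 min at 2 °C. Centrifugation at 48000g for 10 min, pellets rinsed twice with cold water, scintillation counting. Nonspecific binding (1 mM GABA) subtracted. IC50 by log-probit analysis of inhibition at at least four concentrations.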

[2] = pKa value of the compound; type: physicochemical
Outline: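 Potentiometric titration with 0.1 N NaOH to pH ca. 10, ionic strength held constant with 0.15 M KCl.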

GABA transporter = GABA transporter (Rattus norvegicus, UniProt P31647+P23978+P31646+P48056); test: In vitro inhibition of rat neuronal (synaptosomal) GABA uptake.; type: protein assay
Outline: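 Crude rat whole-brain synaptosomes (homogenized in 0.32 M sucrose, 600g and 25000g spins at 4 °C) suspended in oxygenated phosphate medium. Preincubated 10 min at 25 °C with inhibitor, then [3H]GABA added to 50 nM final and incubated 10 min more. Rapid glass-fiber filtration, ice-cold buffer wash, scintillation counting.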

IC50 [1] | pKa [2] | IC50 (GABA transporter) | SMILES
> 100 µM | 2.6 | > 300 µM | Oc1onc2c1CNCCC2
100 µM | 3 | 130 µM | Oc1onc2c1CNCC2
> 100 µM | 2.5 | > 300 µM | Oc1onc2c1CCCNC2

Second part, the compound before the results:

SMILES | IC50 [1] | pKa [2] | IC50 (GABA transporter)
Oc1noc2c1CNCC2 | 72 µM | – | –
Oc1onc2c1CCNCC2 | 15 µM | 3.3 | > 300 µM
Oc1noc2c1CCNCC2 | – | – | > 300 µM
NCCC(N)C(=O)O (stereo unspecified) | 0.033 µM | 4 | –
